Ends that are not written are not given here.
What was measured:
LNCs = assay: Cytokine secretion by restimulated LNCs, cytokine bead array; assay type: cell-based, mouse; conditions: supernatants of LNCs from mice immunized with the named peptide (Fig. S2c)
A/J mice = assay: Induction of myocarditis by immunization with SERCA2a peptides, histology; assay type: in vivo, mouse; conditions: individual peptide/CFA + PT; for Total inflammatory foci (Mean ± SEM): day 21, H&E heart sections; for Severity of lesions, Atria, Number of animals affected (%), Mild / Severity of lesions, Ventricle, Number of animals affected (%), Mild / Severity of lesions, Atria, Number of animals affected (%), Normal / Severity of lesions, Ventricle, Number of animals affected (%), Normal / Severity of lesions, Atria, Number of animals affected (%), Severe / Severity of lesions, Ventricle, Number of animals affected (%), Severe: day 21, H&E; for Severity of lesions, Atria, Number of animals affected (%), Mild / Severity of lesions, Ventricle, Number of animals affected (%), Mild: mild = 1–5 foci; for Severity of lesions, Atria, Number of animals affected (%), Normal / Severity of lesions, Ventricle, Number of animals affected (%), Normal: normal = 0 foci; for Severity of lesions, Atria, Number of animals affected (%), Severe / Severity of lesions, Ventricle, Number of animals affected (%), Severe: severe = 26 foci and above
Procedure, shortened: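 Mice got peptide/CFA emulsion (M. tuberculosis H37RA extract 5 mg/ml), 50–100 μg individual peptide, s.c. at inguinal and sternum sites on days 0 and 7. Pertussis toxin 100 ng/mouse i.p. on days 0 and 2. Controls: untreated, CFA+PT. Organs harvested day 21, formalin-fixed, 5 μm H&E sections ~150 μm apart. Blinded foci counts scored 0 / 1–5 / 6–25 / ≥26.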

Substance: SERCA2a 31-50: N-terminally acetylated 20-mer peptide of SERCA2a, residues 31-50 (Ac-KLKERWGSNELPAEEGKTLL; UniProt P16615 31-50, looked up, fragment)
- Cytokine pattern of peptides inducing mild disease (LNCs): produced mainly IFN-γ
- Total inflammatory foci (Mean ± SEM) (A/J mice; SEM): 8.00 ± 0.00
- Severity of lesions, Atria, Number of animals affected (%), Mild (A/J mice): 0 (0) %
- Severity of lesions, Ventricle, Number of animals affected (%), Mild (A/J mice): 0 (0) %
- Severity of lesions, Atria, Number of animals affected (%), Normal (A/J mice): 5
- Severity of lesions, Ventricle, Number of animals affected (%), Normal (A/J mice): 4
- Severity of lesions, Atria, Number of animals affected (%), Severe (A/J mice): 0 (0) %
- Severity of lesions, Ventricle, Number of animals affected (%), Severe (A/J mice): 0 (0) %

Substance: SERCA2a 161-180: N-terminally acetylated 20-mer peptide of SERCA2a, residues 161-180 (Ac-ADIRLTSIKSTTLRVDQSIL; UniProt P16615 161-180, looked up, fragment)
- Cytokine pattern of peptides inducing mild disease (LNCs): underproduction of both IFN-γ and IL-17A
- Total inflammatory foci (Mean ± SEM) (A/J mice; SEM): 2.50 ± 0.64
- Severity of lesions, Ventricle, Number of animals affected (%), Mild (A/J mice): 3 (30) %
- Severity of lesions, Atria, Number of animals affected (%), Normal (A/J mice): 6
- Severity of lesions, Ventricle, Number of animals affected (%), Normal (A/J mice): 7
- Severity of lesions, Atria, Number of animals affected (%), Severe (A/J mice): 0 (0) %
- Severity of lesions, Ventricle, Number of animals affected (%), Severe (A/J mice): 0 (0) %

Substance: SERCA2a 171-190: N-terminally acetylated 20-mer peptide of SERCA2a, residues 171-190 (Ac-TTLRVDQSILTGESVSVIKH; UniProt P16615 171-190, looked up, fragment)
- Total inflammatory foci (Mean ± SEM) (A/J mice; SEM): 2.00 ± 0.00
- Severity of lesions, Atria, Number of animals affected (%), Mild (A/J mice): 1 (20) %
- Severity of lesions, Ventricle, Number of animals affected (%), Mild (A/J mice): 1 (20) %
- Severity of lesions, Atria, Number of animals affected (%), Normal (A/J mice): 4
- Severity of lesions, Ventricle, Number of animals affected (%), Normal (A/J mice): 4
- Severity of lesions, Atria, Number of animals affected (%), Severe (A/J mice): 0 (0) %
- Severity of lesions, Ventricle, Number of animals affected (%), Severe (A/J mice): 0 (0) %

Substance: SERCA2a 311-330: N-terminally acetylated 20-mer peptide of SERCA2a, residues 311-330 (Ac-LPAVITTCLALGTRRMAKKN; UniProt P16615 311-330, looked up, fragment)
- Total inflammatory foci (Mean ± SEM) (A/J mice): 0
- Severity of lesions, Atria, Number of animals affected (%), Mild (A/J mice): 0 (0) %
- Severity of lesions, Ventricle, Number of animals affected (%), Mild (A/J mice): 0 (0) %
- Severity of lesions, Atria, Number of animals affected (%), Normal (A/J mice): 5
- Severity of lesions, Ventricle, Number of animals affected (%), Normal (A/J mice): 5
- Severity of lesions, Atria, Number of animals affected (%), Severe (A/J mice): 0 (0) %
- Severity of lesions, Ventricle, Number of animals affected (%), Severe (A/J mice): 0 (0) %

Substance: SERCA2a 471-490: N-terminally acetylated 20-mer peptide of SERCA2a, residues 471-490 (Ac-CNSVIKQLMKKEFTLEFSRD; UniProt P16615 471-490, looked up, fragment)
- Total inflammatory foci (Mean ± SEM) (A/J mice): 0
- Severity of lesions, Atria, Number of animals affected (%), Mild (A/J mice): 0 (0) %
- Severity of lesions, Ventricle, Number of animals affected (%), Mild (A/J mice): 0 (0) %
- Severity of lesions, Atria, Number of animals affected (%), Normal (A/J mice): 5
- Severity of lesions, Ventricle, Number of animals affected (%), Normal (A/J mice): 5
- Severity of lesions, Atria, Number of animals affected (%), Severe (A/J mice): 0 (0) %
- Severity of lesions, Ventricle, Number of animals affected (%), Severe (A/J mice): 0 (0) %

Substance: SERCA2a 481-500: N-terminally acetylated 20-mer peptide of SERCA2a, residues 481-500 (Ac-KEFTLEFSRDRKSMSVYCTP; UniProt P16615 481-500, looked up, fragment)
- Total inflammatory foci (Mean ± SEM) (A/J mice): 0
- Severity of lesions, Atria, Number of animals affected (%), Mild (A/J mice): 0 (0) %
- Severity of lesions, Ventricle, Number of animals affected (%), Mild (A/J mice): 0 (0) %
- Severity of lesions, Atria, Number of animals affected (%), Normal (A/J mice): 5
- Severity of lesions, Ventricle, Number of animals affected (%), Normal (A/J mice): 5
- Severity of lesions, Atria, Number of animals affected (%), Severe (A/J mice): 0 (0) %
- Severity of lesions, Ventricle, Number of animals affected (%), Severe (A/J mice): 0 (0) %

Substance: SERCA2a 591-610: N-terminally acetylated 20-mer peptide of SERCA2a, residues 591-610 (Ac-TFVGCVGMLDPPRIEVASSV; UniProt P16615 591-610, looked up, fragment)
- Total inflammatory foci (Mean ± SEM) (A/J mice): 0
- Severity of lesions, Atria, Number of animals affected (%), Mild (A/J mice): 0 (0) %
- Severity of lesions, Ventricle, Number of animals affected (%), Mild (A/J mice): 0 (0) %
- Severity of lesions, Atria, Number of animals affected (%), Normal (A/J mice): 5
- Severity of lesions, Ventricle, Number of animals affected (%), Normal (A/J mice): 5
- Severity of lesions, Atria, Number of animals affected (%), Severe (A/J mice): 0 (0) %
- Severity of lesions, Ventricle, Number of animals affected (%), Severe (A/J mice): 0 (0) %

Substance: SERCA2a 601-620: N-terminally acetylated 20-mer peptide of SERCA2a, residues 601-620 (Ac-PPRIEVASSVKLCRQAGIRV; UniProt P16615 601-620, looked up, fragment)
- Total inflammatory foci (Mean ± SEM) (A/J mice): 0
- Severity of lesions, Atria, Number of animals affected (%), Mild (A/J mice): 0 (0) %
- Severity of lesions, Ventricle, Number of animals affected (%), Mild (A/J mice): 0 (0) %
- Severity of lesions, Atria, Number of animals affected (%), Normal (A/J mice): 5
- Severity of lesions, Ventricle, Number of animals affected (%), Normal (A/J mice): 5
- Severity of lesions, Atria, Number of animals affected (%), Severe (A/J mice): 0 (0) %
- Severity of lesions, Ventricle, Number of animals affected (%), Severe (A/J mice): 0 (0) %

Substance: SERCA2a 821-840: N-terminally acetylated 20-mer peptide of SERCA2a, residues 821-840 (Ac-RNPKEPLISGWLFFRYLAIG; UniProt P16615 821-840, looked up, fragment)
- Total inflammatory foci (Mean ± SEM) (A/J mice): 0
- Severity of lesions, Atria, Number of animals affected (%), Mild (A/J mice): 0 (0) %
- Severity of lesions, Ventricle, Number of animals affected (%), Mild (A/J mice): 0 (0) %
- Severity of lesions, Atria, Number of animals affected (%), Normal (A/J mice): 5
- Severity of lesions, Ventricle, Number of animals affected (%), Normal (A/J mice): 5
- Severity of lesions, Atria, Number of animals affected (%), Severe (A/J mice): 0 (0) %
- Severity of lesions, Ventricle, Number of animals affected (%), Severe (A/J mice): 0 (0) %

Substance: SERCA2a 951-970: N-terminally acetylated 20-mer peptide of SERCA2a, residues 951-970 (Ac-PLPLIFQITPLNVTQWLMVL; UniProt P16615 951-970, looked up, fragment)
- Total inflammatory foci (Mean ± SEM) (A/J mice; SEM): 40.00 ± 39.00
- Severity of lesions, Atria, Number of animals affected (%), Mild (A/J mice): 1 (10) %
- Severity of lesions, Ventricle, Number of animals affected (%), Mild (A/J mice): 0 (0) %
- Severity of lesions, Atria, Number of animals affected (%), Normal (A/J mice): 8
- Severity of lesions, Ventricle, Number of animals affected (%), Normal (A/J mice): 9
- Severity of lesions, Atria, Number of animals affected (%), Severe (A/J mice): 1 (10) %
- Severity of lesions, Ventricle, Number of animals affected (%), Severe (A/J mice): 1 (10) %
